Test results: ChEMBL document CHEMBL1133021, “1,3,5-Trialkyl-2,4,6-triiodobenzenes: novel X-ray contrast agents for gastrointestinal imaging” (J Med Chem, 2000)

Legend:
Cricetinae gen. sp. [1] = test: Number of hamsters (female) with follicular cell dilation over the total number of tested at 4.56 g/kg of compound in iodinated form administered orally; 1/3; type: functional, Cricetulus griseus
Cricetinae gen. sp. [2] = test: Number of hamsters (female) with follicular cell necrosis over the total number of tested at 4.56 g/kg of compound in iodinated form administered orally; 1/6; type: functional, Cricetulus griseus
Cricetinae gen. sp. [3] = test: Number of hamsters (male) with follicular cell necrosis over the total number of tested at 4.56 g/kg of compound in iodinated form administered orally; 0/3; type: functional, Cricetulus griseus
Cricetinae gen. sp. [4] = test: Number of hamsters (female) with follicular cell mitotic figures above the control value, to that of total number of tested at 4.56 g/kg of compound in iodinated form administered orally; 1/3; type: functional, Cricetulus griseus
Cricetinae gen. sp. [5] = test: Number of hamsters (male) with follicular cell dilation over the total number of tested at 4.56 g/kg of compound in iodinated form administered orally; 1/3; type: functional, Cricetulus griseus
Cricetinae gen. sp. [6] = test: Number of hamsters (male) with follicular cell mitotic figures above the control value, to that of total number of tested at 4.56 g/kg of compound in iodinated form administered orally; 1/3; type: functional, Cricetulus griseus
Mus musculus [7] = test: Mortality observed in mouse tested for murine toxicity after a single dose of compound (8.49 g/kg) containing iodinated form (4.56 g/kg) of it, administered as 40 mL/kg solution; 0/3; type: functional
How it was run: (§1)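 Mice, 3 per dose group, received a single oral dose of the test agent as a mineral oil-in-water emulsion. Doses were 10, 20 or 40 mL/kg, about 1-, 2- and 4-fold the anticipated human dose of 114 mg I/mL. Emulsion vehicle alone at 40 mL/kg was the control. Clinical signs and mortality were checked several times on the dosing day, then daily for 7 days. Body weight was taken at 24 h and 1 week, and survivors were necropsied on day 7. Read-out was deaths over animals dosed.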

Mus musculus [8] = test: Toxicity in mice evaluated, after a single dose of compound containing 1.14 g/kg of iodinated form administered as 10 mL/kg solution; NT=No toxicity; type: organism-based; conditions: in vivo, 1140 mg/kg; how it was run: as §1
Mus musculus [9] = test: Toxicity in mice evaluated, after a single dose of compound containing 2.28 g/kg of iodinated form administered as 20 ml/kg solution; NT=No toxicity; type: organism-based; conditions: in vivo, 2280 mg/kg; how it was run: as §1
Cricetinae gen. sp. [10] = test: Number of hamsters (female) with follicular cell dilation over the total number of tested at 4.56 g/kg of compound in iodinated form administered orally; 3/3; type: functional, Cricetulus griseus
Cricetinae gen. sp. [11] = test: Number of hamsters (female) with follicular cell necrosis over the total number of tested at 4.56 g/kg of compound in iodinated form administered orally; 0/3; type: functional, Cricetulus griseus
Cricetinae gen. sp. [12] = test: Number of hamsters (male) with follicular cell necrosis over the total number of tested at 4.56 g/kg of compound in iodinated form administered orally; 3/3; type: functional, Cricetulus griseus
Cricetinae gen. sp. [13] = test: Number of hamsters (female) with follicular cell mitotic figures above the control value, to that of total number of tested at 4.56 g/kg of compound in iodinated form administered orally; 3/3; type: functional, Cricetulus griseus
Cricetinae gen. sp. [14] = test: Number of hamsters (male) with follicular cell dilation over the total number of tested at 4.56 g/kg of compound in iodinated form administered orally; 3/3; type: functional, Cricetulus griseus
Cricetinae gen. sp. [15] = test: Number of hamsters (male) with follicular cell mitotic figures above the control value, to that of total number of tested at 4.56 g/kg of compound in iodinated form administered orally; 3/3; type: functional, Cricetulus griseus
Cricetulus griseus [16] = species: Cricetulus griseus; test: Compound (4 uM) was evaluated for the half-life period in hamster after incubation with microsomes for 60 min; type: functional; conditions: Microsome
How it was run: (§2)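 Liver microsomes from male Sprague-Dawley rat, male golden Syrian hamster or human, incubated with substrate at 4 µM. Duplicate incubates were sampled at 0, 15, 30 and 60 min, quenched with saturated zinc sulfate and extracted with propan-2-ol. Samples were analysed by isocratic reversed-phase C8 HPLC (65% i-PrOH/water, 0.1% TFA). Values were normalized to the 0 min control to derive half-life (n = 2).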

Cricetulus griseus [17] = species: Cricetulus griseus; test: Percent of compound (40 uM) present in unmetabolized form in hamsters after incubation with microsomes for 60 min; type: functional; conditions: Microsome
How it was run: (§3)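 Substrate at 40 µM was incubated 60 min with male Sprague-Dawley rat or male golden Syrian hamster liver microsomes, in duplicate, with sampling at 0, 15, 30 and 60 min. Aliquots were zinc sulfate-quenched, propan-2-ol-extracted and run on isocratic reversed-phase C8 HPLC. Intact drug is expressed relative to 0 min control values.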

Rattus norvegicus [18] = species: Rattus norvegicus; test: Compound (4 uM) was evaluated for the half-life period in rats after incubation with microsomes for 60 min; type: functional; conditions: Microsome; how it was run: as §2
Rattus norvegicus [19] = species: Rattus norvegicus; test: Percent of compound (40 uM) present in unmetabolized form in rats after incubation with microsomes for 60 min; type: functional; conditions: Microsome; how it was run: as §3
Mus musculus [20] = test: Mortality observed in mouse tested for murine toxicity after a single dose of compound (7.00 g/kg) containing iodinated form (4.56 g/kg) of it, administered as 40 mL/kg solution; 0/3; type: functional; how it was run: as §1
Homo sapiens = species: Homo sapiens; test: Compound (4 uM) was evaluated for the half-life period in humans after incubation with microsomes for 60 min; conditions: Microsome
Cricetinae gen. sp. [21] = test: Number of hamsters (male) with follicular cell necrosis over the total number of tested at 4.56 g/kg of compound in iodinated form administered orally; 0/5; type: functional, Cricetulus griseus
Cricetinae gen. sp. [22] = test: Number of hamsters (male) with follicular cell mitotic figures above the control value, to that of total number of tested at 4.56 g/kg of compound in iodinated form administered orally; 0/5; type: functional, Cricetulus griseus
Cricetinae gen. sp. [23] = test: Number of hamsters (male) with follicular cell dilation over the total number of tested at 4.56 g/kg of compound in iodinated form administered orally; 0/5; type: functional, Cricetulus griseus
Mus musculus [24] = test: Mortality observed in mouse tested for murine toxicity, 7 days after a single dose of compound containing 3.27g/kg of iodinated form, administered as 20 ml/kg solution; type: functional; how it was run: as §1
Mus musculus [25] = test: Mortality observed in mouse tested for murine toxicity, 7 days after a single dose of compound containing 6.53 g/kg of iodinated form, administered as 40 mL/kg solution; type: functional; how it was run: as §1
Mus musculus [26] = test: Mortality observed in mouse tested for murine toxicity after a single dose of compound (12.5 g/kg) containing iodinated form (3.81 g/kg) of it, administered as 10 mL/kg solution; 3/3; type: functional
Mus musculus [27] = test: Mortality observed in mouse tested for murine toxicity after a single dose of compound (2.80 g/kg) containing iodinated form (0.853 g/kg) of it, administered as 10 mL/kg solution; 1/3; type: functional
Mus musculus [28] = test: Mortality observed in mouse tested for murine toxicity after a single dose of compound (5.34 g/kg) containing iodinated form (1.63 g/kg) of it, administered as 10 mL/kg solution; 3/3; type: functional
Mus musculus [29] = test: Mortality observed in mouse tested for murine toxicity after a single dose of compound (6.26 g/kg) containing iodinated form (1.91 g/kg) of it, administered as 10 mL/kg solution; 1/3; type: functional

`CCCCCCc1c(I)c(CCCCCC)c(I)c(CCCCCC)c1I` gave a Dilation (Cricetinae gen. sp. [1]) of 0, a Necrosis (Cricetinae gen. sp. [2]) of 0 and a Necrosis (Cricetinae gen. sp. [3]) of 0. The Mitotic figures (Cricetinae gen. sp. [4]) was 0, the Dilation (Cricetinae gen. sp. [5]) was 1 and the Mitotic figures (Cricetinae gen. sp. [6]) was 1. The Mortality (Mus musculus [7]) was 0 number of descendants/number of tested, the Toxicity (Mus musculus [8]) was “Not toxic” and the Toxicity (Mus musculus [9]) was “Not toxic”.
Work on `CCCCCCC(C)Oc1c(I)cc(I)cc1I` (configuration not stated) yielded a Dilation (Cricetinae gen. sp. [10]) of 3, a Necrosis (Cricetinae gen. sp. [11]) of 0 and a Necrosis (Cricetinae gen. sp. [12]) of 2. For the same compound, the Mitotic figures (Cricetinae gen. sp. [13]) was 3, the Dilation (Cricetinae gen. sp. [14]) was 3 and the Mitotic figures (Cricetinae gen. sp. [15]) was 3. The T1/2 (Cricetulus griseus [16]) was 15 min, the Intact (Cricetulus griseus [17]) was 73% and the T1/2 (Rattus norvegicus [18]) was 36 min. For the same compound, the Intact (Rattus norvegicus [19]) was 73%, the Mortality (Mus musculus [20]) was 0 number of descendants/number of tested and the Toxicity (Mus musculus [8]) was “Not toxic”. The Toxicity (Mus musculus [9]) was “Not toxic” and the T1/2 (Homo sapiens) was 132 min.
For `CC(C)CCCCCc1c(I)c(CCCCCC(C)C)c(I)c(CCCCCC(C)C)c1I`, the Necrosis (Cricetinae gen. sp. [21]) was 0, the Mitotic figures (Cricetinae gen. sp. [22]) was 0 and the Dilation (Cricetinae gen. sp. [23]) was 0.
With `CCOC(=O)CCCCCCCCC(C)c1ccc(I)cc1` (configuration not stated) [IOPHENDYLATE] the Mortality (Mus musculus [24]) was 100%, the Mortality (Mus musculus [25]) was 100% and the Mortality (Mus musculus [26]) was 3 number of descendants/number of tested. The Mortality (Mus musculus [27]) was 1 number of descendants/number of tested, the Mortality (Mus musculus [28]) was 3 number of descendants/number of tested and the Mortality (Mus musculus [29]) was 1 number of descendants/number of tested.
